In ChEMBL document CHEMBL1138245, “Discovery of N1-(6-chloroimidazo[2,1-b][1,3]thiazole-5-sulfonyl)tryptamine as a potent, selective, and orally active 5-HT(6) receptor agonist” (J Med Chem, 2007):
Converted amounts (≈) assume the structure as drawn.

Experiments:
[1] = molecular target: 5-hydroxytryptamine receptor 2A (Homo sapiens) (UniProt P28223); test: Displacement of [125I]DOI from human 5HT2A receptor expressed in CHO cells at 1 uM; assay type: cell-based
[2] = molecular target: Beta-2 adrenergic receptor (Homo sapiens) (UniProt P07550); test: Displacement of radio ligand from beta-2 adrenergic receptor at 10 nM
[3] = Drug level in Sprague-Dawley rat plasma at 3 mg/kg, ip after 0.25 hr; assay type: ADME, organism-based; set-up: dose 3 mg/kg, route intraperitoneal
Summary of the method: (§1)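 Rats given a single 3 mg/kg ip or 100 mg/kg oral dose; plasma and brain concentrations measured over time to assess brain/plasma ratio.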

[4] = Drug level in Sprague-Dawley rat plasma at 3 mg/kg, ip after 0.5 hr; assay type: ADME, organism-based; set-up: dose 3 mg/kg, route intraperitoneal; summary of the method: as §1
[5] = Drug level in Sprague-Dawley rat plasma at 3 mg/kg, ip after 1 hr; assay type: ADME, organism-based; set-up: dose 3 mg/kg, route intraperitoneal; summary of the method: as §1
[6] = Drug level in Sprague-Dawley rat plasma at 3 mg/kg, ip after 2 hrs; assay type: ADME, organism-based; set-up: dose 3 mg/kg, route intraperitoneal; summary of the method: as §1
[7] = Drug level in Sprague-Dawley rat plasma at 3 mg/kg, ip after 4 hrs; assay type: ADME, organism-based; set-up: dose 3 mg/kg, route intraperitoneal; summary of the method: as §1
[8] = Drug level in Sprague-Dawley rat brain at 3 mg/kg, ip after 0.25 hr; assay type: ADME, organism-based; set-up: dose 3 mg/kg, route intraperitoneal; settings: read-out: Drug uptake; summary of the method: as §1
[9] = Drug level in Sprague-Dawley rat brain at 3 mg/kg, ip after 0.5 hr; assay type: ADME, organism-based; set-up: dose 3 mg/kg, route intraperitoneal; settings: read-out: Drug uptake; summary of the method: as §1
[10] = Drug level in Sprague-Dawley rat brain at 3 mg/kg, ip after 1 hr; assay type: ADME, organism-based; set-up: dose 3 mg/kg, route intraperitoneal; settings: read-out: Drug uptake; summary of the method: as §1
[11] = molecular target: 5-hydroxytryptamine receptor 2B (Homo sapiens, UniProt P41595); test: Inhibition of human 5HT2B receptor expressed in CHO cells; assay type: cell-based
[12] = molecular target: 5-hydroxytryptamine receptor 7 (Homo sapiens, UniProt P34969); test: Displacement of [3H]LSD from human 5HT7 receptor expressed in CHO cells; assay type: cell-based
Summary of the method: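 Human 5-HT₇ clone stably expressed in CHO cells; binding measured by [³H]LSD displacement; Ki determined in triplicate.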

[13] = molecular target: T1, 5-hydroxytryptamine receptor 3A (Homo sapiens) (UniProt P46098); test: Inhibition of human 5HT3 receptor expressed in CHO cells at 100 nM; assay type: cell-based
T1 sequence (whole entry): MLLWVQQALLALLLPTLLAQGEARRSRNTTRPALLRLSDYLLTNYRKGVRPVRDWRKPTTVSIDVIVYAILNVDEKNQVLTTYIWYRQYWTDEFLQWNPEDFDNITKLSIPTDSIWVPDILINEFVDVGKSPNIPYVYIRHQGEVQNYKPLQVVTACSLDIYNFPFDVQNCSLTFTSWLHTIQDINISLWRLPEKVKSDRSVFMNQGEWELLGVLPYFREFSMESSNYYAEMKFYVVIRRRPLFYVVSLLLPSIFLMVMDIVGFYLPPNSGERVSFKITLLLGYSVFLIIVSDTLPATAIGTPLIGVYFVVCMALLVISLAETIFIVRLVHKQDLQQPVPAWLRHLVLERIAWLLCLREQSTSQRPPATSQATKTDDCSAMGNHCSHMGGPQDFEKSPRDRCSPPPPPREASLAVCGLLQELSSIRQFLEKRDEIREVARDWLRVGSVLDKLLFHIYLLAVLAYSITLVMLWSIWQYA

[14] = molecular target: 5-hydroxytryptamine receptor 4 (Homo sapiens) (UniProt Q13639); test: Inhibition of human 5HT4 receptor expressed in CHO cells at 100 nM; assay type: cell-based
[15] = molecular target: 5-hydroxytryptamine receptor 5A (Homo sapiens) (UniProt P47898); test: Inhibition of human 5HT5 receptor expressed in CHO cells at 100 nM; assay type: cell-based
[16] = molecular target: 5-hydroxytryptamine receptor 1B (Homo sapiens) (UniProt P28222); test: Displacement of [3H]5-HT from human 5HT1B receptor expressed in CHO cells at 1 uM; assay type: cell-based
[17] = molecular target: 5-hydroxytryptamine receptor 1D (Homo sapiens) (UniProt P28221); test: Displacement of [3H]5HT from human 5HT1D receptor expressed in CHO cells at 1 uM; assay type: cell-based
[18] = molecular target: T2, 5-hydroxytryptamine receptor 1F (Homo sapiens) (UniProt P30939); test: Displacement of [3H]5-HT from human 5HT1F receptor expressed in CHO cells at 1 uM; assay type: cell-based
T2 sequence (whole entry): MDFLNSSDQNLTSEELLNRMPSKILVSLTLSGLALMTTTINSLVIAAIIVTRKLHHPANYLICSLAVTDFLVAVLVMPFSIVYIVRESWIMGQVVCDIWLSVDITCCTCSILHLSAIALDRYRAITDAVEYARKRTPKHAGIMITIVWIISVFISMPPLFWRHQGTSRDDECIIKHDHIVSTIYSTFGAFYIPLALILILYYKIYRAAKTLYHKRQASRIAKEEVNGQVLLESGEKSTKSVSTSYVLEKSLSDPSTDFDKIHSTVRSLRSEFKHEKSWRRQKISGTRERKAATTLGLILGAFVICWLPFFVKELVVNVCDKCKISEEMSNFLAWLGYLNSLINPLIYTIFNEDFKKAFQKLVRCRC

[19] = Aqueous solubility at pH 3 to […]; assay type: physicochemical
[20] = Aqueous solubility at pH 8; assay type: physicochemical
[21] = Permeability in parallel artificial membrane; assay type: ADME; settings: PAMPA; read-out: permeability
Summary of the method: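 Parallel artificial membrane permeability assay (PAMPA); permeability reported in cm/s; triplicate determinations, standard error <20%.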

[22] = Metabolic stability in mouse liver microsomes; assay type: ADME, Microsome
[23] = Metabolic stability in rat liver microsomes; assay type: ADME, Microsome
[24] = Metabolic stability in dog liver microsomes; assay type: ADME, Canis lupus familiaris, Microsome
[25] = Metabolic stability in monkey liver microsomes; assay type: ADME, Macaca mulatta, Microsome; settings: rhesus monkey
[26] = Metabolic stability in human liver microsomes; assay type: ADME, Microsome
[27] = AUC in rat at 1 mg/kg, iv; assay type: ADME, organism-based; set-up: dose 1 mg/kg, route intravenous; settings: plasma
[28] = AUC in rat at 10 mg/kg, po; assay type: ADME, organism-based; set-up: dose 10 mg/kg, route oral; settings: plasma
[29] = AUC in dog at 1 mg/kg, iv; assay type: ADME, organism-based, Canis lupus familiaris; set-up: dose 1 mg/kg, route intravenous; settings: plasma
[30] = AUC in dog at 5 mg/kg, po; assay type: ADME, organism-based, Canis lupus familiaris; set-up: dose 5 mg/kg, route oral; settings: plasma
[31] = Cmax in rat at 10 mg/kg, po; assay type: ADME, organism-based; set-up: dose 10 mg/kg, route oral; settings: in vivo
[32] = Cmax in dog at 5 mg/kg, po; assay type: ADME, organism-based, Canis lupus familiaris; set-up: dose 5 mg/kg, route oral; settings: in vivo
[33] = Tmax in rat at 10 mg/kg, po; assay type: ADME, organism-based; set-up: dose 10 mg/kg, route oral; settings: in vivo
[34] = Tmax in dog at 5 mg/kg, po; assay type: ADME, organism-based, Canis lupus familiaris; set-up: dose 5 mg/kg, route oral; settings: in vivo
[35] = Half life in rat at 1 mg/kg, iv; assay type: ADME, organism-based; set-up: dose 1 mg/kg, route intravenous; settings: in vivo

Sequence of 5-hydroxytryptamine receptor 1B (Homo sapiens) (P28222 whole entry): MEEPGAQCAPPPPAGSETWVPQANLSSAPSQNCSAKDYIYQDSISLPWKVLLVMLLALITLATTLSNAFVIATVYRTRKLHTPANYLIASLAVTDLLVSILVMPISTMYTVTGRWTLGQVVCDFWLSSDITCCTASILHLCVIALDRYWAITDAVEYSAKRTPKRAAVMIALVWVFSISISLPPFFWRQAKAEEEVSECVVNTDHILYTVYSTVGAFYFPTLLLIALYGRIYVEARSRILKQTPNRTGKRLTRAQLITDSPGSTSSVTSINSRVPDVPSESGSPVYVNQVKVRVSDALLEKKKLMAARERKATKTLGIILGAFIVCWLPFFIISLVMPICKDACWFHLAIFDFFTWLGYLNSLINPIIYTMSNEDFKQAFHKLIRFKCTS
Sequence of 5-hydroxytryptamine receptor 2A (Homo sapiens) (P28223 whole entry): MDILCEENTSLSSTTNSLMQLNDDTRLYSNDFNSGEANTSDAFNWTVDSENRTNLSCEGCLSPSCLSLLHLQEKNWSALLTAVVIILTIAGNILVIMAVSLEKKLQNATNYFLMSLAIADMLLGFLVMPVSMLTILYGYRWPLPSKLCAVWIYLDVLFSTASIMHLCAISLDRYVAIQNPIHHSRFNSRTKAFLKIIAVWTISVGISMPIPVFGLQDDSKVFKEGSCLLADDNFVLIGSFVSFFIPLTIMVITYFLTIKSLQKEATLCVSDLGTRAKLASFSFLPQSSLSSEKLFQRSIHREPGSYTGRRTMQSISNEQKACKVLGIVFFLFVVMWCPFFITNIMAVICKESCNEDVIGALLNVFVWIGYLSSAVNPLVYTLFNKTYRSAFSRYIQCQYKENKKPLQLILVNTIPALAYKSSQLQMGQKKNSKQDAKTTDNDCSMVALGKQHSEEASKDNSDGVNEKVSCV
Sequence of 5-hydroxytryptamine receptor 5A (Homo sapiens) (P47898 whole entry): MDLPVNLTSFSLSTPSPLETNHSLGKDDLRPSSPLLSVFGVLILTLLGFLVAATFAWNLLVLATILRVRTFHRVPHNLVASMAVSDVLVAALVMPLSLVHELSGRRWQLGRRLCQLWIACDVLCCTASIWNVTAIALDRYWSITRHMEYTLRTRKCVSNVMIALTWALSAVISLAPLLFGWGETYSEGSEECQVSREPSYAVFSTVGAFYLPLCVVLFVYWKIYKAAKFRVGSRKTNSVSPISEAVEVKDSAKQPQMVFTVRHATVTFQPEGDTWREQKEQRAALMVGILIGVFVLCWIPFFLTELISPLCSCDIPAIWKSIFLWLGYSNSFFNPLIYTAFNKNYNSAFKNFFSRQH
Sequence of 5-hydroxytryptamine receptor 7 (P34969 whole entry): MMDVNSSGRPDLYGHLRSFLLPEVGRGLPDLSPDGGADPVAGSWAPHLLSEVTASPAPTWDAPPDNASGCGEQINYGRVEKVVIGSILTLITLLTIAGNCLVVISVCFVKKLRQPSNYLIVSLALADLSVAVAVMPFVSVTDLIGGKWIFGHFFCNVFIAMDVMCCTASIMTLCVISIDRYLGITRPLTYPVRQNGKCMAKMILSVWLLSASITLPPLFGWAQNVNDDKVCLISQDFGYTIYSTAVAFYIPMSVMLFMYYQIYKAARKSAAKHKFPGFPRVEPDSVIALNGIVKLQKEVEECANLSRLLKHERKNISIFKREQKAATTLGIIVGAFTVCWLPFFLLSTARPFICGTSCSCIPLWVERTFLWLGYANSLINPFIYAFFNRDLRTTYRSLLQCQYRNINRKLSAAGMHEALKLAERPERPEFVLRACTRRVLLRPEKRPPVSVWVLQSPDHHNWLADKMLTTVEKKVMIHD
Sequence of 5-hydroxytryptamine receptor 2B (P41595 whole entry): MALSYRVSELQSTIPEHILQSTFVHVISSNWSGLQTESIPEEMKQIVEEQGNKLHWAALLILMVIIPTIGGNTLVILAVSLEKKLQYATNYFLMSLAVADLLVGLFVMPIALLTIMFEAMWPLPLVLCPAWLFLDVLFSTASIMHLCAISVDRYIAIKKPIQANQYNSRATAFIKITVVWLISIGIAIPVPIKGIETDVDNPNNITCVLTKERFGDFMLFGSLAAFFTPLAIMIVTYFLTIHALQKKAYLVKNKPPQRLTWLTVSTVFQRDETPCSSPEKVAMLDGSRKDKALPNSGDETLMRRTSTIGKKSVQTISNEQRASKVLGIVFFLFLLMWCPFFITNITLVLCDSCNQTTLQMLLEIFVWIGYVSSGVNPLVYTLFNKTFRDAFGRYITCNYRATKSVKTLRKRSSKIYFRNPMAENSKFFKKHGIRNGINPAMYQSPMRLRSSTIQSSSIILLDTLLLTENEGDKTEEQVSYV
Sequence of Beta-2 adrenergic receptor (Homo sapiens) (P07550 whole entry, looked up): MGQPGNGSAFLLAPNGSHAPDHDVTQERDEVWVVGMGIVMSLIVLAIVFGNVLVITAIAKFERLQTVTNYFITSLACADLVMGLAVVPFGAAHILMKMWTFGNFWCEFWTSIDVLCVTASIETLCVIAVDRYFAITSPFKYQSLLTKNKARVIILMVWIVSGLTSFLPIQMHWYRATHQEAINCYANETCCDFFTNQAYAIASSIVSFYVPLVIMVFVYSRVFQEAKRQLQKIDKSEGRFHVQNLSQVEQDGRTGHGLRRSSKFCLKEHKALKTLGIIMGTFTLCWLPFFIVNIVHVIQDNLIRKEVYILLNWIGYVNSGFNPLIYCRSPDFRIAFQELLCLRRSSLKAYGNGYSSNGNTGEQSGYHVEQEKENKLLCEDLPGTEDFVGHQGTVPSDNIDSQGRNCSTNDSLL
Sequence of 5-hydroxytryptamine receptor 4 (Homo sapiens) (Q13639 whole entry): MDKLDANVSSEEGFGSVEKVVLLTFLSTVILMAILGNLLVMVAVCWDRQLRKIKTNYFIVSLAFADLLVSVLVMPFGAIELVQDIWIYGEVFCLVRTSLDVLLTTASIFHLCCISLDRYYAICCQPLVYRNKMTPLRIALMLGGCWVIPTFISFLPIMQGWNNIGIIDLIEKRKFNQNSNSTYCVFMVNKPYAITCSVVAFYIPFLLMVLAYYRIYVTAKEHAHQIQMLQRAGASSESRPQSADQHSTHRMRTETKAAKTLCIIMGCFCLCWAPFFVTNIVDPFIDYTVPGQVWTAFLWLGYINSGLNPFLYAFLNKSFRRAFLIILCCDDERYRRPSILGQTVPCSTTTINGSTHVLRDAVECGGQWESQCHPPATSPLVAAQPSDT
Sequence of 5-hydroxytryptamine receptor 1D (Homo sapiens) (P28221 whole entry): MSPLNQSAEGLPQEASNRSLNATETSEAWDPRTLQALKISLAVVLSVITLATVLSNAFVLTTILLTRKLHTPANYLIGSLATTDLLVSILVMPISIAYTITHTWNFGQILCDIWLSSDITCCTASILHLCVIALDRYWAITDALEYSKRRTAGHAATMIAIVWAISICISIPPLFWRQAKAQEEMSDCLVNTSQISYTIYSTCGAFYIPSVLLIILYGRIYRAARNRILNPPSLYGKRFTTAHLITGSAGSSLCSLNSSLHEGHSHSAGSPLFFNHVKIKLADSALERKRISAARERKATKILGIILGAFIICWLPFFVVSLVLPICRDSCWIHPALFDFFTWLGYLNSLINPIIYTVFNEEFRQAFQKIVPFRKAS

NCCc1cn(S(=O)(=O)c2c(Cl)nc3sccn23)c2ccccc12
Activity [1]: 25% | Activity [2]: < 50% | concentration at 0.25 h [3]: 91.3 ng/mL | concentration at 0.5 h [4]: 66 ng/mL | concentration at 1 h [5]: 21 ng/mL | concentration at 2 h [6]: 3.2 ng/mL | concentration at 4 h [7]: 4.3 ng/mL | concentration at 0.25 h [8]: 8.4 ng/mL | concentration at 0.5 h [9]: 11.5 ng/mL | concentration at 1 h [10]: 14.2 ng/mL | Ki [11]: 458 nM | Ki [12]: 679 nM | inhibition [13]: < 50% | inhibition [14]: < 50% | inhibition [15]: < 50% | Activity [16]: 36% | Activity [17]: 21% | Activity [18]: 40% | solubility [19]: > 10000 µg/mL | solubility [20]: 240 µg/mL (≈ 630 µM) | Papp [21]: 13.6 ×10⁻⁶ cm/s | half-life [22]: > 1 h | half-life [23]: 8 min | half-life [24]: 0.433 h | half-life [25]: 6.4 min | half-life [26]: > 1 h | AUC [27]: 140 ng·h/mL | AUC [28]: 190 ng·h/mL | AUC [29]: 520 ng·h/mL | AUC [30]: 1430 ng·h/mL | Cmax [31]: 49 ng/mL | Cmax [32]: 130 ng/mL | Tmax [33]: 1.7 h | Tmax [34]: 2.3 h | half-life [35]: 5.4 h
